We go through three molecules from PMC4071626 (MedChemComm, 2013).

The structures appear in SMILES notation.

The target of one test is Δ49N CHKA2 (Homo sapiens, UniProt P35790). Briefly: Lineweaver-Burk reaction kinetics against Δ49N CHKA2. The test is classed as biochemical. As to conditions: 0.1, 1 or 10 μM inhibitor; choline or ATP varied, the other kept at KM. Summed up: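 Δ49N CHKA2 reaction kinetics run without inhibitor or with test compound at 0.1, 1 or 10 μM. Choline varied with ATP fixed at KM, or ATP varied with choline fixed at KM; double-reciprocal (Lineweaver–Burk) plots used to assign inhibition type versus each substrate.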
Δ49N CHKA2, sequence (P35790 50-457 limits assumed, stated change not applied): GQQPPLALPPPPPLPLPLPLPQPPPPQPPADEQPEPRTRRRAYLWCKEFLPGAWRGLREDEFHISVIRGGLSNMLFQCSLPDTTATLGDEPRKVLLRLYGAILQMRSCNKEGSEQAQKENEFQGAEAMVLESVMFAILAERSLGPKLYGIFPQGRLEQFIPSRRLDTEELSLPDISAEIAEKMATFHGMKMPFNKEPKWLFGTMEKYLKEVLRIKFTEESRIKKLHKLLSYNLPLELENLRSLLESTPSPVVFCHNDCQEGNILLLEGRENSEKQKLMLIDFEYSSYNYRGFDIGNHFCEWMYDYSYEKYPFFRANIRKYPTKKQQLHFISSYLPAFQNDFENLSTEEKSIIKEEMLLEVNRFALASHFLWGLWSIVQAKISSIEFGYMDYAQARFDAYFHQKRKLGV

In test [1] the test system is CHK reaction in HCT-116 cells. Put plainly: Inhibition of [3H]PCho formation from [3H]Cho in whole HCT-116 cells. The test is classed as cell-based, human. To be noted: HCT-116 cells incubated with [3H]Cho. Summed up: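 HCT-116 cells incubated with [3H]Cho plus test compound over a range of concentrations; [3H]PCho formed from [3H]Cho measured to follow dose-dependent change in cellular choline phosphorylation.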

For `CN(C)c1cc[n+](CCCCCCCCCCCC[n+]2ccc(N(C)C)cc2)cc1.[Br-].[Br-]` [Compound 8], the “Type of inhibition (Lineweaver-Burk plots)” value at Δ49N CHKA2 was “competitive with choline, but not with ATP”. For the same molecule, the “Concentration above which [3H]PCho formation is inhibited >75%” value in test [1] is reported as “above 6.5 ± 4 μM”.
Take `CN(C)c1cc[n+](CCCCCCCCCCCCn2cnc3c(N)ncnc32)cc1.[Br-]` [Compound 12]: on Δ49N CHKA2, the “Type of inhibition (Lineweaver-Burk plots)” value is “mixed type of inhibition”.
Turning to `CN(C)c1cc[n+](CCCCCCCCCCCCCC[n+]2ccc(N(C)C)cc2)cc1.[Br-].[Br-]` [Compound 13], the “Concentration above which [3H]PCho formation is inhibited >75%” value in test [1] is more than 2.4 ± 1 µM.
